Tests used:
Format in all cases: functional
Culicidae [1] = assay: Toxicity against fourth-instar larvae of Culex pipiens pallens assessed as mortality at 1 mg/kg measured after 7 to 10 days
Method in brief: (§1)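 For each concentration, 1 mL of dilution was added to 99 mL water and 20 fourth-instar larvae introduced. Percentage mortality assessed 7–10 days after treatment.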

Culicidae [2] = assay: Toxicity against fourth-instar larvae of Culex pipiens pallens assessed as mortality at 2 mg/kg measured after 7 to 10 days; method in brief: as §1
Culicidae [3] = assay: Toxicity against fourth-instar larvae of Culex pipiens pallens assessed as mortality at 0.5 mg/kg measured after 7 to 10 days; method in brief: as §1
Mythimna separata [4] = assay: Stomach toxicity in fourth-instar Mythimna separata(Oriental armyworm) larvae in compound treated corn leaves assessed as mortality at 200 mg/kg measured after 4 days; conditions: 96 h
Mythimna separata [5] = assay: Stomach toxicity in fourth-instar Mythimna separata (Oriental armyworm) larvae in compound treated corn leaves assessed as mortality at 100 mg/kg measured after 4 days; conditions: 96 h
Mythimna separata [6] = assay: Stomach toxicity in fourth-instar Mythimna separata (Oriental armyworm) larvae in compound treated corn leaves assessed as mortality at 50 mg/kg measured after 4 days; conditions: 96 h

Row | Structure (SMILES) | mortality at 1 mg/kg (Culicidae [1]) | mortality at 2 mg/kg (Culicidae [2]) | mortality at 0.5 mg/kg (Culicidae [3]) | mortality at 200 mg/kg (Mythimna separata [4]) | mortality at 100 mg/kg (Mythimna separata [5]) | mortality at 50 mg/kg (Mythimna separata [6])
1 | Cc1c(C(=O)NN(C(=O)c2cc([N+](=O)[O-])cc([N+](=O)[O-])c2)C(C)(C)C)ccc2c1CC(C)(C)O2 | 20% | 30% | 10% | 40% | 0% | 
2 | Cc1c(C(=O)NN(C(=O)c2ccccc2Cl)C(C)(C)C)ccc2c1CC(C)(C)O2 | 20% | 70% | 0% | 60% | 0% | 
3 | Cc1c(C(=O)NN(C(=O)c2ccc([N+](=O)[O-])cc2)C(C)(C)C)ccc2c1CC(C)(C)O2 | 0% | 20% |  | 10% | 0% | 
4 | Cc1c(C(=O)NN(C(=O)c2ccc(Cl)cc2Cl)C(C)(C)C)ccc2c1CC(C)(C)O2 | 0% | 50% |  | 90% | 10% | 0%
5 | Cc1c(C(=O)NN(C(=O)c2ccccc2[N+](=O)[O-])C(C)(C)C)ccc2c1CC(C)(C)O2 | 20% | 40% | 10% | 50% | 0% | 
6 | COc1ccccc1C(=O)N(NC(=O)c1ccc2c(c1C)CC(C)(C)O2)C(C)(C)C | 10% | 20% | 0% | 0% | 0% | 
7 | Cc1c(C(=O)NN(C(=O)c2ccc([N+](=O)[O-])cc2)C(C)(C)C)ccc2c1CC(C)O2 (centres undefined) | 0% | 40% |  | 60% | 0% | 
8 | Cc1c(C(=O)NN(C(=O)c2cc(Cl)cc(Cl)c2)C(C)(C)C)ccc2c1CC(C)(C)O2 | 20% | 30% | 10% | 60% | 0% | 
9 | Cc1c(C(=O)NN(C(=O)c2cccc([N+](=O)[O-])c2)C(C)(C)C)ccc2c1CC(C)O2 (centres undefined) | 10% | 20% | 0% | 20% | 0% | 
10 | Cc1c(C(=O)NN(C(=O)c2ccc(Cl)cc2)C(C)(C)C)ccc2c1CC(C)(C)O2 | 10% | 60% | 0% | 90% | 10% | 0%
11 | COc1ccc(C(=O)N(NC(=O)c2ccc3c(c2C)CC(C)(C)O3)C(C)(C)C)cc1 | 0% | 10% |  | 60% | 0% | 
12 | Cc1c(C(=O)NN(C(=O)c2cc([N+](=O)[O-])cc([N+](=O)[O-])c2)C(C)(C)C)ccc2c1CC(C)O2 (centres undefined) | 20% | 30% | 10% | 20% | 0% | 
13 | Cc1c(C(=O)NN(C(=O)c2cccc(Cl)c2)C(C)(C)C)ccc2c1CC(C)(C)O2 | 0% | 10% |  | 80% | 10% | 0%
14 | Cc1c(C(=O)NN(C(=O)c2ccccc2)C(C)(C)C)ccc2c1CC(C)(C)O2 | 30% | 50% | 10% | 40% | 10% | 0%
15 | Cc1c(C(=O)NN(C(=O)c2cccc([N+](=O)[O-])c2)C(C)(C)C)ccc2c1CC(C)(C)O2 | 20% | 30% | 10% | 10% | 0% | 

Source: ChEMBL document CHEMBL3046382, “Synthesis and insecticidal activities and SAR studies of novel benzoheterocyclic diacylhydrazine derivatives” (2009)
